# Measurements from different studies.
# Each line is one published result; the experiments were not run side by side.
SMILES,species,matrix,route,dose,setting,half-life
CCOc1ccc(N(C)S(=O)(=O)c2cc(Cl)sc2C(=O)Nc2cc(Cl)cc(C(=O)O)c2)cc1OC,male C57BL/6 mouse,plasma,intraperitoneal,10 mg/kg,,0.469 h
CN1CCN(C(=O)[C@H](CCCN[C@@H]2C[C@H]2c2ccc(F)cc2)NC(=O)c2ccc(-n3ccnn3)cc2)CC1,CD-1 mouse,plasma,oral,10 mg/kg,,4.98 h
O=C1CCC(N2Cc3cc(NC(=O)c4cccc(F)c4)ccc3C2=O)C(=O)N1 (stereo not shown),female CD-1 mouse,plasma,intravenous,3 mg/kg,,1.2 h
FC(F)(F)c1nc2c(-c3cc(Cl)cc(Cl)c3)ccnc2[nH]1,male C57BL/6 mouse,plasma,oral,10 mg/kg,,> 15 h
CC(C)(C)OC(=O)NNc1nc2nonc2nc1Nc1ccccc1F,male C57BL/6 mouse,plasma,oral,10 mg/kg,,0.25 to 0.45 h
CC(=O)O[C@@]12CO[C@@H]1C[C@H](O)[C@@]1(C)C(=O)[C@H](O)C3=C(C)[C@@H](OC(=O)[C@H](O)[C@@H](NC(=O)OC(C)(C)C)c4ccccc4)C[C@@](O)([C@@H](OC(=O)c4ccccc4)[C@H]21)C3(C)C,male Kunming mouse,liver,oral,20 mg/kg,,2.7 h
CC(C(=O)Nc1c(F)cccc1F)N1CCN(c2ccccc2)CC1 (stereo not shown),female C57BL/6 mouse,brain,intraperitoneal,10 mg/kg,,~0.45 h
COc1cc(C(=O)OCCCN2CCCN(CCCOC(=O)c3cc(OC)c(OC)c(OC)c3)CC2)cc(OC)c1OC,male CD-1 mouse,plasma,subcutaneous,,,0.83 h
O=C1CC[C@H](N2Cc3c(ccc4c3OCC43CCN(C[C@@H]4CCC5(CCN(c6ccc([C@@H]7c8ccc(O)cc8CC[C@@H]7c7ccccc7)cc6)CC5)OC4)CC3)C2=O)C(=O)N1,mouse,plasma,oral,3 mg/kg,,~13 h
CCN1CCN(Cc2ccc(NC(=O)c3ccc(C)c(NC(=O)c4cncc(-c5cccs5)c4)c3)cc2C(F)(F)F)CC1,mouse,plasma,intraperitoneal,30 mg/kg,single dose,2.71 h
Nc1ncn([C@H]2C[C@H](O)[C@@H](CO)O2)c(=O)n1,female C57BL/6 mouse,plasma,oral,0.4 mg/kg,,0.91 h
CC1=NN(/C(=N/c2nnc(C)s2)Nc2ccc(C)c(C)c2)C(c2cc(F)c(F)c(F)c2)S1 (stereo not shown),male CD-1 mouse,plasma,intravenous,1 mg/kg,,1.56 h
CCOC(=O)c1cc(Cl)cc(NC(=O)c2sc(Cl)cc2S(=O)(=O)N(C)c2ccc(OCC)c(OC)c2)c1,male C57BL/6 mouse,brain,intraperitoneal,10 mg/kg,,2.14 h
